The source made the active and inactive calls. No cut-off for these calls is given here.
Tests used:
[1] = target: T1, Tyrosine-protein phosphatase non-receptor type 2 (Homo sapiens, UniProt P17706); experiment: Inhibition of human TCPTP using p-nitrophenol phosphate as substrate incubated for 35 mins prior to substrate addition measured after 30 mins by spectrophotometry
T1 sequence (P17706 whole entry): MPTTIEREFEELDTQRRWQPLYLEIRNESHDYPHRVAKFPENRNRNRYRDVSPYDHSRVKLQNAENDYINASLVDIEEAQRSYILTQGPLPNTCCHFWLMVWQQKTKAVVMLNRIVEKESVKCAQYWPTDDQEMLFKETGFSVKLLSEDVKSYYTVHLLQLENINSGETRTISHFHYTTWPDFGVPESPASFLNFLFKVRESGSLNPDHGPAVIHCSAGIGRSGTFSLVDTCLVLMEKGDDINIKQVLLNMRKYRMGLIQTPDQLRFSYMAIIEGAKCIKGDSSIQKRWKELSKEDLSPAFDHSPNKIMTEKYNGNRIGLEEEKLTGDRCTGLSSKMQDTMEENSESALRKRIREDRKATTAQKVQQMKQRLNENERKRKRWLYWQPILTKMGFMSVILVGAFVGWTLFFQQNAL
In short: (§1)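 Recombinant human phosphatase, expressed and purified, in 20 mM MOPS pH 7.2 with 50 mM NaCl. Preincubated with inhibitor at various concentrations for 35 min at 37 °C. p-NPP (0.1 M stock) added and reaction run about 30 min, then stopped with 2 M NaOH.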

[2] = target: T2, Tyrosine-protein phosphatase non-receptor type 11 (Homo sapiens, UniProt Q06124); experiment: Inhibition of human SHP2 using p-nitrophenol phosphate as substrate incubated for 35 mins prior to substrate addition measured after 30 mins by spectrophotometry; in short: as §1
T2 sequence (Q06124 whole entry): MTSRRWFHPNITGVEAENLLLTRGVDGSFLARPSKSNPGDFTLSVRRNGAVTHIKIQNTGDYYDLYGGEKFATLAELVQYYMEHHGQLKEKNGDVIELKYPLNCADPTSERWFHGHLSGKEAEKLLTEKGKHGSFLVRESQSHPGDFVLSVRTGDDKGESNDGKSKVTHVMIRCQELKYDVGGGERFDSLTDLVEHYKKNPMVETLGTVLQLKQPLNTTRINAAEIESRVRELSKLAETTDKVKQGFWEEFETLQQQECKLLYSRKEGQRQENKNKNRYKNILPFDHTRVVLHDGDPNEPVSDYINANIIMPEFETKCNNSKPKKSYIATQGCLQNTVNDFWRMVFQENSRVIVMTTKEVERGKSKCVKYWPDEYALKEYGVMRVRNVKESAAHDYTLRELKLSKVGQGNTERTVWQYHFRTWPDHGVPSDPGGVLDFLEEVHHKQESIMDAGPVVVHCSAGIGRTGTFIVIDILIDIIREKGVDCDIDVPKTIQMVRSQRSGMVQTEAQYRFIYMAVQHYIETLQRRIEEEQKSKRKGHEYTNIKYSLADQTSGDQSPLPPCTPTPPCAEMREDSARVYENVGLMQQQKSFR

[3] = target: T3, Tyrosine-protein phosphatase non-receptor type 9 (Homo sapiens, UniProt P43378); experiment: Inhibition of human PTP-MEG2 using p-nitrophenol phosphate as substrate incubated for 35 mins prior to substrate addition measured after 30 mins by spectrophotometry; in short: as §1
T3 sequence (P43378 whole entry): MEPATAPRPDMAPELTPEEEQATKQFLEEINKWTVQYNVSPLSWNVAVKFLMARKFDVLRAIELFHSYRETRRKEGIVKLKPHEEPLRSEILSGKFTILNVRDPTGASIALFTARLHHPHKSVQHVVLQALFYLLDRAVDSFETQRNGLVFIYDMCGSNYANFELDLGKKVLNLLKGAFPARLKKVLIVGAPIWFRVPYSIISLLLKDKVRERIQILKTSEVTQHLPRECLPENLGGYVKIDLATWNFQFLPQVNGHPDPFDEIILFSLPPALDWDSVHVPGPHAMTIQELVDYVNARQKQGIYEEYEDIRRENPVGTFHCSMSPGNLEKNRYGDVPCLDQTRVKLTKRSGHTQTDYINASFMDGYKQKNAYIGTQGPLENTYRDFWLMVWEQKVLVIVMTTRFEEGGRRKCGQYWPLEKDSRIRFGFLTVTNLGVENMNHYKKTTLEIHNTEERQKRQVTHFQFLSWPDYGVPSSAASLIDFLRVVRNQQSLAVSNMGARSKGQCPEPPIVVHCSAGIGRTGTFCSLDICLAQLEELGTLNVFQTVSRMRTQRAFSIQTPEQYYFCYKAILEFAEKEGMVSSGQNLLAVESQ

[4] = target: Tyrosine-protein phosphatase non-receptor type 6 (Homo sapiens, UniProt P29350); experiment: Inhibition of human SHP1 using p-nitrophenol phosphate as substrate incubated for 35 mins prior to substrate addition measured after 30 mins by spectrophotometry; in short: as §1
[5] = target: T4, Tyrosine-protein phosphatase non-receptor type 1 (Homo sapiens, UniProt P18031); experiment: Inhibition of human PTP1B using p-nitrophenol phosphate as substrate incubated for 35 mins prior to substrate addition measured after 30 mins by spectrophotometry; in short: as §1
T4 sequence (P18031 whole entry): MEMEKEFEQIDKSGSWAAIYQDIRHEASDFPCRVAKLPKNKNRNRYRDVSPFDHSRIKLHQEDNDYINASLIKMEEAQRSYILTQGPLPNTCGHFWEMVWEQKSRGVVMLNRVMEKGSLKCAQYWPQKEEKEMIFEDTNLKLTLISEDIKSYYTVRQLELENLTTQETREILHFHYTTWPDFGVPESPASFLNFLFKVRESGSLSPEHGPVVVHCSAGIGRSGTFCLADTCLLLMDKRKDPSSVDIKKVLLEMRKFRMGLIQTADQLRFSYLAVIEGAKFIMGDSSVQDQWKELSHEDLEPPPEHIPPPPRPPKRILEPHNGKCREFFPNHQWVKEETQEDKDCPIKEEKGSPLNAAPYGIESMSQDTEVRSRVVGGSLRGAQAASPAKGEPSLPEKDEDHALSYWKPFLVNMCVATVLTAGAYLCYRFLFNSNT

[6] = target: T5, Tyrosine-protein phosphatase non-receptor type 9 (Homo sapiens) (UniProt P43378)
T5 sequence (whole entry): T3 sequence (P43378 whole entry)

HepG2 [7] = experiment: Induction of apoptosis in human HepG2 cells assessed as apoptotic cells at 100 uM after 48 hrs by AnnexinV-FITC/PI flow cytometric analysis; type: functional
In short: (§2)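 HepG2 cells exposed to 50, 100 or 300 μM for 48 h. Harvested, washed twice in ice-cold 0.85% NaCl, then resuspended in binding buffer with Annexin V-FITC and PI. Stained 15 min in the dark at room temperature and analysed by flow cytometry within 1 h. Viable, early/late apoptotic and necrotic fractions quantified from annexin V binding and PI uptake; mean ± SD, n = 3.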

[8] = target: T6, Tyrosine-protein phosphatase non-receptor type 1 (Homo sapiens) (UniProt P18031)
T6 sequence (whole entry): T4 sequence (P18031 whole entry)

[9] = target: T6, Tyrosine-protein phosphatase non-receptor type 1 (Homo sapiens); remark: listed apart in the source
HepG2 [10] = experiment: Induction of apoptosis in human HepG2 cells at 50 uM after 48 hrs by AnnexinV-FITC/PI flow cytometric analysis; type: functional, cell-based; in short: as §2
[11] = target: T6, Tyrosine-protein phosphatase non-receptor type 1 (Homo sapiens); remark: listed apart in the source
HepG2 [12] = experiment: Induction of necrosis in human HepG2 cells assessed as necrotic cells at 100 uM after 48 hrs by AnnexinV-FITC/PI flow cytometric analysis; type: functional; in short: as §2
HepG2 [13] = experiment: Induction of apoptosis in human HepG2 cells assessed as apoptotic cells at 300 uM after 48 hrs by AnnexinV-FITC/PI flow cytometric analysis; type: functional; in short: as §2
HepG2 [14] = experiment: Cytotoxicity against human HepG2 cells after 48 hrs by MTT assay; type: functional, cell-based
In short: (§3)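 HepG2 or MCF7 cells in DMEM with 10% FBS and penicillin/streptomycin, 37 °C, 5% CO2. Plated overnight, then exposed to a range of concentrations for 48 h with DMSO held at 1.0% in samples and control. MTT (5 mg/mL stock) added for 4 h at 37 °C, formazan dissolved in DMSO, OD read at 490 nm. Viability % = T/C × 100, averaged over six wells.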

MCF7 = experiment: Cytotoxicity against human MCF7 cells after 48 hrs by MTT assay; type: functional, cell-based; in short: as §3
HepG2 [15] = experiment: Induction of necrosis in human HepG2 cells assessed as necrotic cells at 300 uM after 48 hrs by AnnexinV-FITC/PI flow cytometric analysis; type: functional
In short: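 HepG2 cells grown in DMEM with 10% FBS and penicillin/streptomycin at 37 °C under 5% CO2, then exposed for 48 h to three concentrations (50, 100, 300). Cells were washed twice in ice-cold 0.85% NaCl and stained with annexin V-FITC and PI in binding buffer for 15 min in the dark at room temperature. Flow cytometry within 1 h sorted necrotic cells by annexin V binding and PI uptake; mean ± SD, n = 3.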

Chain of Tyrosine-protein phosphatase non-receptor type 6 (P29350 whole entry): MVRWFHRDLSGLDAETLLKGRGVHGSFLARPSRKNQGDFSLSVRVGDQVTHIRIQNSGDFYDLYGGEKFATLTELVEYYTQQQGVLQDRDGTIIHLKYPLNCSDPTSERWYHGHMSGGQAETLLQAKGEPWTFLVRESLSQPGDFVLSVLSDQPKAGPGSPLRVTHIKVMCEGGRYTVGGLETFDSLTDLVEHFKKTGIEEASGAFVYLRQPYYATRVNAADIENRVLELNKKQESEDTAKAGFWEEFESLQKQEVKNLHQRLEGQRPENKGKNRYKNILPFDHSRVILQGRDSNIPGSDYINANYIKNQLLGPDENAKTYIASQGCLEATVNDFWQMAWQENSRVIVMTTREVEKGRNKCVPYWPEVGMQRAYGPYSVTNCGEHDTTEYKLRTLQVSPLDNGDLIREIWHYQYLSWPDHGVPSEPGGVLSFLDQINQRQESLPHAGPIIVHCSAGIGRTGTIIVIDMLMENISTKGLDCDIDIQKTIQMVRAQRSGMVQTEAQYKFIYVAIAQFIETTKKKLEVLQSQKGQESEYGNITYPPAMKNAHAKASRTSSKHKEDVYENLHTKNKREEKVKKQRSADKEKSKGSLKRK

Structure (SMILES) | IC50 [1] [µM] | IC50 [2] [mM] | IC50 [3] [µM] | IC50 [4] [mM] | IC50 [5] [µM] | Kic [6] [µM] | Kic [8] [µM] | Ka [9] [×10⁵ /M] | Ka [11] [×10⁵ /M] | Activity (HepG2 [7]) [%] | Activity (HepG2 [10]) | Activity (HepG2 [12]) [%] | Activity (HepG2 [13]) [%] | Activity (HepG2 [14]) | Activity (MCF7) | Activity (HepG2 [15]) [%]
CCOP(=O)(OCC)[C@H](Nc1ccccc1Cl)c1ccccc1O | 178 | > 10 | 146 | > 10 | 137 |  |  |  |  |  |  |  |  |  |  | 
CCOP(=O)(O)C(N[C@@H](CO)C(=O)O)c1ccccc1O (some centres not stated) | 123 | 0.191 | 68.6 | 0.129 | 135 | 102 |  |  |  |  |  |  |  |  |  | 
CCOP(=O)(O)C(N[C@@H](Cc1cnc[nH]1)C(=O)O)c1ccccc1O (some centres not stated) | 178 | 0.21 | > 10000 | 0.167 | 334 |  |  |  |  |  |  |  |  |  |  | 
CCOP(=O)(OCC)[C@H](Nc1ccc([N+](=O)[O-])cc1)c1ccccc1O | 239 | > 10 | 291 | > 10 | 217 |  |  |  |  |  |  |  |  |  |  | 
CCOP(=O)(O)C(NCCNC(c1ccccc1O)P(=O)(O)OCC)c1ccccc1O (configuration not stated) | > 10000 | > 10 | > 10000 | > 10 | > 10000 |  |  |  |  |  |  |  |  |  |  | 
CCOP(=O)(O)C(NCC(=O)O)c1ccccc1O (configuration not stated) | > 10000 | > 10 | > 10000 | > 10 | > 10000 |  |  |  |  |  |  |  |  |  |  | 
O=P(O)(O)[C@H](Nc1ccc(O)cc1)c1ccccc1O | 14.4 | > 10 | 160 | > 10 | 6.64 |  | 4.4 | 2.23 | 2.27 | 7.2 | inactive | 1.9 | 69.7 | Dose-dependent effect | Dose-dependent effect | 22.7
CCOP(=O)(O)C(N[C@@H](Cc1ccccc1)C(=O)O)c1ccccc1O (some centres not stated) | > 10000 | > 10 | > 10000 | > 10 | > 10000 |  |  |  |  |  |  |  |  |  |  | 
CCOP(=O)(O)C(N[C@@H](CS)C(=O)O)c1ccccc1O (some centres not stated) | > 10000 | > 10 | > 10000 | > 10 | > 10000 |  |  |  |  |  |  |  |  |  |  | 
CCOP(=O)(O)C(N[C@@H](C)C(=O)O)c1ccccc1O (some centres not stated) | > 10000 | > 10 | > 10000 | > 10 | > 10000 |  |  |  |  |  |  |  |  |  |  | 
CCOP(=O)(O)C(N[C@@H](Cc1ccc(O)cc1)C(=O)O)c1ccccc1O (some centres not stated) | > 10000 | > 10 | > 10000 | > 10 | > 10000 |  |  |  |  |  |  |  |  |  |  | 

More lines, main results first:

IC50 [1] [µM] | IC50 [2] [mM] | IC50 [3] [µM] | IC50 [4] [mM] | IC50 [5] [µM] | Kic [6] [µM] | Kic [8] [µM] | Ka [9] [×10⁵ /M] | Ka [11] [×10⁵ /M] | Structure (SMILES) | Activity (HepG2 [7]) [%] | Activity (HepG2 [10]) | Activity (HepG2 [12]) [%] | Activity (HepG2 [13]) [%] | Activity (HepG2 [14]) | Activity (MCF7) | Activity (HepG2 [15]) [%]
> 10000 | > 10 | > 10000 | > 10 | > 10000 |  |  |  |  | CCOP(=O)(O)C(NCCCCCCNC(c1ccccc1O)P(=O)(O)OCC)c1ccccc1O (configuration not stated) |  |  |  |  |  |  | 
> 10000 | > 10 | > 10000 | > 10 | > 10000 |  |  |  |  | CCOP(=O)(O)C(N[C@@H](Cc1c[nH]c2ccccc12)C(=O)O)c1ccccc1O (some centres not stated) |  |  |  |  |  |  | 
51.1 | > 10 | 173 | > 10 | 91.7 |  | 96.3 |  |  | CCOP(=O)(OCC)[C@H](Nc1ccc(Br)cc1)c1ccccc1O |  |  |  |  |  |  | 
> 10000 | > 10 | > 10000 | > 10 | > 10000 |  |  |  |  | CCOP(=O)(O)C(NCCCNC(c1ccccc1O)P(=O)(O)OCC)c1ccccc1O (configuration not stated) |  |  |  |  |  |  | 
> 10000 | > 10 | > 10000 | > 10 | > 10000 |  |  |  |  | CCOP(=O)(O)C(N[C@H](C(=O)O)[C@@H](C)O)c1ccccc1O (some centres not stated) |  |  |  |  |  |  | 
627 | > 10 | 347 | > 10 | 373 |  |  |  |  | CCOP(=O)(OCC)[C@H](Nc1ccc(Cl)cc1)c1ccccc1O |  |  |  |  |  |  | 
